From ChEMBL document CHEMBL2331313, “Synthesis and SAR study of modulators inhibiting tRXRα-dependent AKT activation” (Eur J Med Chem, 2013)
The source made the active and inactive calls. The calls are words filed in the database; no cut-off is given here.

How the values were obtained:
[1] = biological target: T1, Retinoic acid receptor RXR-alpha (Homo sapiens, UniProt P19793); assay: Displacement of [3H]-9-cis-RA from human GST-tagged N-terminal truncated RXRalpha after 1 hr by liquid scintillation counting
T1 sequence (P19793 whole entry): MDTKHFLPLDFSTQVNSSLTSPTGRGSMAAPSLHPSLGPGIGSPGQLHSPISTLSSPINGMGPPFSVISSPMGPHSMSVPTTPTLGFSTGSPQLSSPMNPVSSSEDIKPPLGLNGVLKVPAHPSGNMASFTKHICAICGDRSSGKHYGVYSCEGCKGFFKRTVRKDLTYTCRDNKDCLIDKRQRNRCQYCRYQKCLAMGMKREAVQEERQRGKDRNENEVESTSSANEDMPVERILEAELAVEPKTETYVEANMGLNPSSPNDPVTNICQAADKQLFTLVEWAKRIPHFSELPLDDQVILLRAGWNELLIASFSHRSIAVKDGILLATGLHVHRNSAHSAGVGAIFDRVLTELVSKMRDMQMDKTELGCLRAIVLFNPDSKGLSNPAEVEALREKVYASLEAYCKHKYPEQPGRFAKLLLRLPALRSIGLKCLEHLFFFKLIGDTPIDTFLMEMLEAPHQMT
Outline: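 GST-tagged human RXRα-LBD (223–462) preincubated with unlabeled 9-cis-RA or test compound at varied concentrations in binding buffer (0.15 M KCl, 10 mM Tris·HCl pH 7.4, 8% glycerol, 0.5% CHAPS), 4°C, 1 h; [3H]-9-cis-RA then added to 7.5 nM final, overnight at 4°C. Receptor captured on glutathione sepharose beads; bound radioligand counted by liquid scintillation.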

HeLa = assay: Decrease in TNFalpha-induced Akt phosphorylation in RXRalpha-knockdown human HeLa cells at 20 uM incubated for 1 hr prior to TNFalpha-induction measured after 30 mins by Western blot analysis; format: functional, cell-based
PC-3 = assay: Cytotoxicity against human PC3 cells after 24 hrs by MTT assay; format: functional, cell-based
Outline: (§1)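 Cells in RPMI1640 with 10% FBS (37°C, 5% CO2) treated with various concentrations for 24 hr in 96-well format. MTT at 2 mg/mL added for 4 hr at 37°C, formazan dissolved in DMSO, absorbance read at 570 nm for viability.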

ZR-75-1 [2] = assay: Induction of apoptosis in human ZR75-1 cells assessed as PARP cleavage at 30 uM after 6 hrs by Western blot analysis; format: functional, cell-based
Outline: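 ZR-75-1 cells (RPMI1640, 10% FBS) treated with vehicle or 30 μM compound for 6 hr. Lysates run on 10% SDS-PAGE, blotted to PVDF and probed with anti-PARP (1:3000) for cleavage, ECL detection.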

HCT-116 = assay: Induction of apoptosis in human HCT116 cells assessed as increase in TNFalpha-induced PARP cleavage at 40 uM after 4 hrs by Western blot analysis; format: functional, cell-based
ZR-75-1 [3] = assay: Cytotoxicity against human ZR75-1 cells after 24 hrs by MTT assay; format: functional, cell-based; outline: as §1
[4] = biological target: T1, Retinoic acid receptor RXR-alpha; assay: Displacement of [3H]-9-cis-RA from RXRalpha (unknown origin) by liquid scintillation counting
[5] = biological target: T2, Retinoic acid receptor RXR-alpha (Homo sapiens) (UniProt P19793); assay: Inhibition of RXRalpha in human HepG2 cells assessed as inhibition of TNFalpha-induced Akt phosphorylation; format: cell-based
T2 sequence (whole entry): T1 sequence (P19793 whole entry)

[6] = biological target: T2, Retinoic acid receptor RXR-alpha (Homo sapiens); assay: Inhibition of RXRalpha in human A549 cells assessed as inhibition of TNFalpha-induced Akt phosphorylation at 30 uM incubated for 1 hr prior to TNFalpha-induction measured after 30 mins by Western blot analysis; format: cell-based
Outline: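 A549 cells (DMEM, 10% FBS) pretreated 1 hr with 30 μM compound, then TNFα (10 ng/mL) for 30 min. Phospho-AKT (1:1000) and total AKT (1:1000) immunoblotted after 10% SDS-PAGE, with ECL detection.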

[7] = biological target: T2, Retinoic acid receptor RXR-alpha (Homo sapiens); assay: Antagonist activity at RXRalpha (unknown origin) expressed in HCT116 cells assessed as inhibition of 9-cis-RA-induced galactosidase activity after 12 hrs by gal4 reporter gene assay; format: cell-based; details: HCT-116, in the assay text read “luciferase activity” for “galactosidase activity”
Outline: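 GAL4-RXRα-LBD transactivation in HCT-116 cells: cells transfected for 24 hr with pG5 luciferase reporter (50 ng/well) plus pGAL4-RXRα-LBD vector (50 ng/well), then exposed to 9-cis-RA (10^-7 M) together with varied compound concentrations for 12 hr. Luciferase read by dual-luciferase assay. Cells grown in DMEM with 10% FBS, 37°C, 5% CO2.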

[8] = biological target: T2, Retinoic acid receptor RXR-alpha (Homo sapiens); assay: Inhibition of RXRalpha in human HCT116 cells assessed as inhibition of TNFalpha-induced Akt phosphorylation; format: cell-based; details: HCT-116

SMILES	IC50 [1] [µM]	also measured
CC1=C(CC(N)=O)c2cc(F)ccc2/C1=C\c1ccc(C(C)C)cc1	≥ 100	–
COc1ccc(/C=C2/C(C)=C(CC(=O)O)c3cc(F)ccc32)cc1	≥ 100	–
CC1=C(CC(N)=O)c2cc(F)ccc2/C1=C/c1ccc(C(C)C)cc1	≥ 100	–
CC(=O)Nc1ccc(/C=C2/C(C)=C(CC(=O)O)c3cc(F)ccc32)cc1	≥ 100	–
CC1=C(CC(=O)O)c2ccccc2/C1=C\c1ccc(C(C)C)cc1	≥ 100	–
CC1=C(CC(=O)O)c2cc(F)ccc2/C1=C\c1ccccc1	10.7	–
CC1=C(CC(=O)O)c2cc(Cl)ccc2/C1=C\c1ccc(C(C)C)cc1	≥ 100	–
CC1=C(CC(=O)O)c2cc(F)ccc2/C1=C\c1ccc(C(C)(C)C)cc1	≥ 100	–
CC1=C(CCC(=O)O)c2cc(F)ccc2/C1=C\c1ccc(C(C)C)cc1	5.71	–
CCOc1ccc(/C=C2/C(C)=C(CC(=O)O)c3cc(F)ccc32)cc1	≥ 100	–
CC(C)c1ccc(/C=C2\C=C(CC(=O)O)c3cc(F)ccc32)cc1	1.6	Activity (HeLa): inactive; Activity (PC-3): Dose-dependent effect; Activity (ZR-75-1 [2]): Active; Activity (HCT-116): Active; Activity (ZR-75-1 [3]): Dose-dependent effect
CC1=C(CC(=O)O)c2cc(F)ccc2/C1=C\c1ccc(N(C)C)cc1	≥ 100	–
CC(C)CC1=C(CC(=O)O)c2cc(F)ccc2/C1=C\c1ccc(C(C)C)cc1	3.15	–
CC1=C(CC(=O)O)c2cc(F)ccc2/C1=C\c1ccc([S+](C)[O-])cc1 (stereo unspecified)	–	Activity (ZR-75-1 [2]): Active; Activity (HCT-116): Active; IC50 [4]: 82.9 µM
CC1=C(CC(=O)O)c2cc(F)ccc2/C1=C\c1ccc(C(C)C)cc1	–	inhibition [5]: Active; Activity (ZR-75-1 [2]): Active; inhibition [6]: Active; Activity (HCT-116): Active; inhibition [7]: Dose-dependent effect; inhibition [8]: Active; IC50 [4]: 2.4 µM
CCc1ccc2c(c1)C(CC(=O)O)=C(C)/C2=C/c1ccc(C(C)C)cc1	≥ 100	–
CC1=C(CC(=O)O)c2cc(F)ccc2/C1=C\c1ccc(C(F)(F)F)cc1	4.73	–
CC1=C(CC(=O)O)c2cc(F)ccc2/C1=C\c1ccc(C#N)cc1	≥ 100	–
CC1=C(CC(=O)O)c2cc(F)ccc2/C1=C\c1ccc(-c2ccccn2)cc1	≥ 100	–
CCOc1ccc2c(c1)C(CC(=O)O)=C(C)/C2=C/c1ccc(C(C)C)cc1	3.08	–
CC1=C(CC(=O)O)c2cc(F)ccc2/C1=C\c1cccc(C#N)c1	≥ 100	–
CCC1=C(CC(=O)O)c2cc(F)ccc2/C1=C\c1ccc(C(C)C)cc1	6.29	–
COc1ccc2c(c1)C(CC(=O)O)=C(C)/C2=C/c1ccc(C(C)C)cc1	≥ 100	–
CC1=C(CC(=O)O)c2cc(F)ccc2/C1=C\c1cccc(C(F)(F)F)c1	8.27	–
CC1=C(CCC#N)c2cc(F)ccc2/C1=C\c1ccc(C(C)C)cc1	≥ 100	–
CC1=C(CC(=O)O)c2cc(C(C)C)ccc2/C1=C\c1ccc(C(C)C)cc1	≥ 100	–
COc1cccc(/C=C2/C(C)=C(CC(=O)O)c3cc(F)ccc32)c1	≥ 100	–
CC1=C(CC(=O)O)c2cc(C)ccc2/C1=C\c1ccc(C(C)C)cc1	≥ 100	–
